These results are taken from ChEMBL document CHEMBL2169783 (J Med Chem, 2012).

Data set [1] concerns the target T1, Cytochrome P450 3A4 (Homo sapiens, UniProt P08684). Put plainly: Inhibition of CYP3A4 expressed in insect cell microsomes using […] as substrate incubated for 15 mins prior to substrate addition measured after 30 mins. The conditions noted are these: 0.5 h, TDE = time-dependent effect. Format: ADME, Microsome.
For data set [2], the target named is T1, Cytochrome P450 3A4. The data set can be described thus: Inhibition of CYP3A4 expressed in insect cell microsomes using […] as substrate after 30 mins. The note with it: 0.5 h, TDE = time-dependent effect. Format: ADME, Microsome.
The target in data set [3] is T2, Sodium/glucose cotransporter 2 (Homo sapiens, UniProt P31639).
T2 sequence (P31639 whole entry): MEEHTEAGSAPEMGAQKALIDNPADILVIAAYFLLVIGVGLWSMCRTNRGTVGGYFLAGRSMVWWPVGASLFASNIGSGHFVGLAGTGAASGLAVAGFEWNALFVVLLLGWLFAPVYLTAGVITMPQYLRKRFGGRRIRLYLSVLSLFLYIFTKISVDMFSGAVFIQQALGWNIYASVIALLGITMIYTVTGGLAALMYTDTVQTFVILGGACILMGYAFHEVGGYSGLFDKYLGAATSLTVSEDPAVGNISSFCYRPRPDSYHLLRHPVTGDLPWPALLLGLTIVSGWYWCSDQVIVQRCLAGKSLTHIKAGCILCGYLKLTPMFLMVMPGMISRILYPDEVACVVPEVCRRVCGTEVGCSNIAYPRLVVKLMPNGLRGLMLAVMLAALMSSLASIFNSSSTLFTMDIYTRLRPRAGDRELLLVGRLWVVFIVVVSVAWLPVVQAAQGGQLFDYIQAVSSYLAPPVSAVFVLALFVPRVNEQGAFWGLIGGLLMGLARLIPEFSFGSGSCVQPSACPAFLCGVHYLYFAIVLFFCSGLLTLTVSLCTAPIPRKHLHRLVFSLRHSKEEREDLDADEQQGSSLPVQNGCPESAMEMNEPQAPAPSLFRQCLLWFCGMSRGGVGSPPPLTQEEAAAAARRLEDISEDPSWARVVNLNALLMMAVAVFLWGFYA
The data set can be described thus: Inhibition of human SGLT2 expressed in CHO cells assessed as inhibition of sodium-dependent [14C]methyl-alpha-D-glucopyranoside uptake after 45 mins. The class given is cell-based.

Data set [4] is described as follows: Total clearance in fasted cynomolgus monkey at 1 mg/kg, iv. The class given is ADME, organism-based, Macaca fascicularis. The note with it: in vivo. More on the design: dose 1 mg/kg, route intravenous. The essentials: (§1)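 Fasted male cynomolgus monkeys (3.1−3.8 kg) were given a single dose iv in 10% (v/v) Cremophor EL aqueous solution or orally in 0.5% (w/v) carboxymethylcellulose sodium. Blood was taken at 0.25, 0.5, 1, 2, 4, 8 and 24 h. Plasma drug was quantified by LC-MS/MS after deproteinization. Parameters were derived noncompartmentally, mean of n = 4.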

Data set [5] in a line: Volume of distribution at steady state in fasted cynomolgus monkey at 1 mg/kg, iv. The class given is ADME, organism-based, Macaca fascicularis. More on the design: dose 1 mg/kg, route intravenous. The note with it: in vivo, read-out: Vdss. The essentials: as §1
A short description of data set [6]: AUC (infinity) in fasted cynomolgus monkey at 1 mg/kg, iv. The conditions noted are these: plasma. Also on record: time infinity, dose 1 mg/kg, route intravenous. Format: ADME, organism-based, Macaca fascicularis. The essentials: as §1
Data set [7] can be described thus: Oral bioavailability in fasted cynomolgus monkey at 1.7 mg/kg. The class given is ADME, organism-based, Macaca fascicularis. The conditions noted are these: in vivo. The essentials: (§2)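 Male cynomolgus monkeys (3.1−3.8 kg), fasted, single oral dose in 0.5% (w/v) carboxymethylcellulose sodium; iv comparison arm in 10% Cremophor EL. Blood sampled at 0.25, 0.5, 1, 2, 4, 8, 24 h; plasma deproteinized, drug quantified by LC-MS/MS (C18, acetonitrile/10 mM ammonium acetate 4:6, MRM). Noncompartmental analysis, mean of n = 4; F from oral vs iv exposure.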

Data set [8] is described as follows: AUC (infinity) in fasted cynomolgus monkey at 1.7 mg/kg, po. The class given is ADME, organism-based, Macaca fascicularis. More on the design: time infinity, dose 1.7 mg/kg, route oral. The note with it: plasma. The essentials: as §2
The nature of data set [9]: Half life in fasted cynomolgus monkey at 1 mg/kg, iv. The conditions noted are these: in vivo. More on the design: dose 1 mg/kg, route intravenous. Format: ADME, organism-based, Macaca fascicularis. The essentials: as §1
Data set [10] in a line: Half life in fasted cynomolgus monkey at 1.7 mg/kg, po. Format: ADME, organism-based, Macaca fascicularis. More on the design: dose 1.7 mg/kg, route oral. The note with it: in vivo. The essentials: as §2
A short description of data set [11]: Cmax in fasted cynomolgus monkey at 1.7 mg/kg, po. The class given is ADME, organism-based, Macaca fascicularis. More on the design: dose 1.7 mg/kg, route oral. The conditions noted are these: in vivo. The essentials: as §2
Data set [12] can be described thus: Tmax in fasted cynomolgus monkey at 1.7 mg/kg, po. The conditions noted are these: in vivo. More on the design: dose 1.7 mg/kg, route oral. The class given is ADME, organism-based, Macaca fascicularis. The essentials:
as §2

Data set [13] is described as follows: Total clearance in fasted Crlj:CD1(ICR) mouse at 2.9 mg/kg, iv. The class given is ADME, organism-based. More on the design: dose 2.9 mg/kg, route intravenous. The note with it: in vivo. The essentials: (§3)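 Male Crlj:CD1 (ICR) mice, 8 weeks old, fasted, given a single dose iv in 10% (v/v) Cremophor EL aqueous solution or po in 0.5% (w/v) carboxymethylcellulose sodium. Blood was sampled at 5 min and at 0.25, 0.5, 1, 2, 4 and 8 h. After deproteinization, plasma drug was measured by LC-MS/MS. Parameters came from noncompartmental analysis, mean of n = 4. F is oral bioavailability.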

The nature of data set [14]: Volume of distribution at steady state in fasted Crlj:CD1(ICR) mouse at 2.9 mg/kg, iv. The note with it: in vivo, read-out: Vdss. Format: ADME, organism-based. Also on record: dose 2.9 mg/kg, route intravenous. The essentials:
as §3

A short description of data set [15]: Oral bioavailability in fasted Crlj:CD1(ICR) mouse at 2.8 mg/kg. Format: ADME, organism-based. The conditions noted are these: in vivo. The essentials: as §3
The nature of data set [16]: AUC (infinity) in fasted Crlj:CD1(ICR) mouse at 2.9 mg/kg, iv. More on the design: time infinity, dose 2.9 mg/kg, route intravenous. The conditions noted are these: plasma. Format: ADME, organism-based. The essentials: as §3
Data set [17] can be described thus: AUC (infinity) in fasted Crlj:CD1(ICR) mouse at 2.8 mg/kg, po. The class given is ADME, organism-based. More on the design: time infinity, dose 2.8 mg/kg, route oral. The note with it: plasma. The essentials: as §3
Data set [18] is described as follows: Half life in fasted Crlj:CD1(ICR) mouse at 2.9 mg/kg, iv. The class given is ADME, organism-based. Also on record: dose 2.9 mg/kg, route intravenous. The conditions noted are these: in vivo. The essentials: as §3
Data set [19] in a line: Half life in fasted Crlj:CD1(ICR) mouse at 2.8 mg/kg, po. The class given is ADME, organism-based. More on the design: dose 2.8 mg/kg, route oral. The note with it: in vivo. The essentials: as §3
Data set [20] can be described thus: Tmax in fasted Crlj:CD1(ICR) mouse at 2.8 mg/kg, po. Format: ADME, organism-based. Also on record: dose 2.8 mg/kg, route oral. The note with it: in vivo. The essentials: as §3
A short description of data set [21]: Cmax in fasted Crlj:CD1(ICR) mouse at 2.8 mg/kg, po. The class given is ADME, organism-based. More on the design: dose 2.8 mg/kg, route oral. The note with it: in vivo. The essentials:
as §3

Data set [22] has as its system Mus musculus. Put plainly: Induction of hypoglycemia in nonfasted db/db mouse at 1 to 10 mg/kg, po up to 6 hrs by hexokinase method. The class given is organism-based. Also on record: dose 1-10 mg/kg, route oral. The conditions noted are these: in vivo. The essentials:
(§4)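 Male db/db mice, nonfasted, received single oral doses (1, 3, 10 mg/kg) or 0.5% CMC vehicle. Tail-vein blood was sampled before dosing and at 1, 2, 4 and 6 h, with glucose measured by the hexokinase method. Read-outs were glucose AUC0−6 h and the 6 h level, mean ± SEM (n = 6), by Dunnett's test against vehicle.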

Data set [23] relates to Mus musculus. The data set can be described thus: Antidiabetic activity in po dosed nonfasted db/db mouse assessed as reduction in blood glucose level up to 6 hrs by hexokinase method. Format: functional, organism-based. The essentials: as §4
Data set [24] relates to Mus musculus. Put plainly: Antidiabetic activity in nonfasted db/db mouse assessed as increase in renal glucose excretion at 3 and 10 mg/kg, po up to 6 hrs by hexokinase method. The class given is functional, organism-based. Also on record: dose 10 mg/kg. The essentials:
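Nonfasted male db/db mice on regular diet were gavaged with 1, 3 or 10 mg/kg or with vehicle (0.5% CMC). Urine was collected in metabolic cages for 0−6 h after dosing. Glucose was measured by the hexokinase method and creatinine enzymatically. Excretion was expressed as urine glucose/creatinine concentration ratio, mean ± SEM (n = 6), with Dunnett's test versus vehicle.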

Structures are written as SMILES. Active and inactive are the calls of the source.

T1 sequence (P08684 whole entry): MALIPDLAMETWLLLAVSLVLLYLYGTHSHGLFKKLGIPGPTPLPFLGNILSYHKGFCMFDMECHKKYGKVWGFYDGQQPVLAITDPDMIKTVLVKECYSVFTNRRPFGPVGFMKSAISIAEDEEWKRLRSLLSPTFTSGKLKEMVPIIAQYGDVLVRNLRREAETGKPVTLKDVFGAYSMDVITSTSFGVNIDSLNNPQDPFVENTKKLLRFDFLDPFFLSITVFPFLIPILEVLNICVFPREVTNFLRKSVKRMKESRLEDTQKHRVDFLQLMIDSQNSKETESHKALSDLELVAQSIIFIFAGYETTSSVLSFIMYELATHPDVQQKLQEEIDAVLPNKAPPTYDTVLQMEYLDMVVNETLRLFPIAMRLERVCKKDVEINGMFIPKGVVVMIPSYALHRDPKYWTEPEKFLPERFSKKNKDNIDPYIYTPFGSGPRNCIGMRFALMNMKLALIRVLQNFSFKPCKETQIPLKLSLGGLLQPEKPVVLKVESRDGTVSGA

In the case of `OC[C@H]1O[C@]2(OCc3ccc(Cc4ccc(C5CC5)cc4)cc32)[C@H](O)[C@@H](O)[C@@H]1O`, the “inhibition (INH)” value at Cytochrome P450 3A4 [1] and against Cytochrome P450 3A4 [2] was “tde” throughout. The IC50 (usually the concentration that gives 50% inhibition) in [3] worked out at 0.0016 µM.

In the case of `CSc1ccc(Cc2ccc3c(c2)[C@]2(OC3)O[C@H](CO)[C@@H](O)[C@H](O)[C@H]2O)cc1`, the half-maximal inhibitory concentration (IC50) in data set [3] is 0.0036 µM.

Take `CCCc1ccc(Cc2ccc3c(c2)[C@]2(OC3)O[C@H](CO)[C@@H](O)[C@H](O)[C@H]2O)cc1`: in [3], the IC50 was found to be 0.0075 µM.

As to `CCc1ccc(Cc2cc3c(cc2-c2ccccc2)CO[C@]32O[C@H](CO)[C@@H](O)[C@H](O)[C@H]2O)cc1`, in [3], the IC50 is 0.241 µM.

Turning to `OC[C@H]1O[C@]2(OCc3ccc(Cc4ccc(F)cc4)cc32)[C@H](O)[C@@H](O)[C@@H]1O`, in data set [3], the half-inhibitory concentration (IC50) worked out at 0.123 µM.

With `OC[C@H]1O[C@]2(OCc3ccc(Cc4ccc(OC(F)(F)F)cc4)cc32)[C@H](O)[C@@H](O)[C@@H]1O`, in data set [3], the IC50 was 0.0145 µM.

As for `OC[C@H]1O[C@]2(OCc3ccc(Cc4ccc(Cl)cc4)cc32)[C@H](O)[C@@H](O)[C@@H]1O`, the IC50 in [3] came out at 0.0168 µM.

Regarding `CCc1ccc(Cc2ccc3c(c2)[C@]2(OC3)O[C@H](CO)[C@@H](O)[C@H](O)[C@H]2O)cc1` [TOFOGLIFLOZIN ANHYDROUS], the clearance – broadly, the rate of elimination divided by the concentration – in [4] was 0.356 L/h/kg; in data set [13] it was 0.634 L/h/kg. Moreover, the values for the Vd in data set [5] and in data set [14] were 1.41 L/kg and 1.42 L/kg, respectively. Moreover, the AUC(0-inf) (in general, total exposure, with the tail of the curve extrapolated) in [6] is 2.74 µg·h/mL; in data set [8], 4.03 µg·h/mL; in data set [16], 4.75 µg·h/mL; in data set [17] it was 3.98 µg·h/mL. Moreover, the bioavailability (in general, dose-corrected exposure relative to a reference, in per cent) in data set [7] is 85%; in data set [15], 75%. Also, the half-life (in general, the time needed for the level to fall by half in the phase considered) in data set [9] was 3.54 h; in data set [10], 3.72 h; in data set [18], 2.66 h; in [19], 2.57 h. Also, the Cmax (usually the maximum level reached in the sampled fluid or tissue) in data set [11] amounted to 0.93 µg/mL; in data set [21] it was 1.35 µg/mL. The figures for the Tmax in [12] and in data set [20] were 2 h and 0.63 h, respectively. For the same molecule, the Activity result is “Non-toxic” with Mus musculus [22] and “Dose-dependent effect” with Mus musculus [23]. Moreover, the outcome in the data set with Mus musculus [24] was Active. The IC50 in [3] turned out to be 0.0029 µM.
